Experiments:
Hh signaling = experiment: Gli luciferase reporter assay in NIH3T3-12Gli cells; type: cell-based; conditions: for IC50: 36 h, read-out: IC50, Hh signaling induced by Shh-N conditioned medium (luciferase reporter)
[1] = system: Hh signaling mediated by Smo-WT; experiment: Luciferase reporter assay in NIH3T3-12Gli cells expressing Smo-WT-EYFP; type: cell-based, human
[2] = system: Hh signaling mediated by Smo-M2; experiment: Luciferase reporter assay in NIH3T3-12Gli cells expressing Smo-M2-EYFP; type: cell-based, human
[3] = system: Hh signaling mediated by Smo-DH; experiment: Luciferase reporter assay in NIH3T3-12Gli cells expressing Smo-DH-EYFP; type: cell-based, human; conditions: in the absence or presence of Shh-N
Smo-DH = Smo-DH (Homo sapiens, UniProt Q99835, D473H); experiment: BODIPY-cyclopamine binding competition, HEK293T cells expressing Smo-DH
Sequence of Smo-DH (Q99835 28-787 D473H): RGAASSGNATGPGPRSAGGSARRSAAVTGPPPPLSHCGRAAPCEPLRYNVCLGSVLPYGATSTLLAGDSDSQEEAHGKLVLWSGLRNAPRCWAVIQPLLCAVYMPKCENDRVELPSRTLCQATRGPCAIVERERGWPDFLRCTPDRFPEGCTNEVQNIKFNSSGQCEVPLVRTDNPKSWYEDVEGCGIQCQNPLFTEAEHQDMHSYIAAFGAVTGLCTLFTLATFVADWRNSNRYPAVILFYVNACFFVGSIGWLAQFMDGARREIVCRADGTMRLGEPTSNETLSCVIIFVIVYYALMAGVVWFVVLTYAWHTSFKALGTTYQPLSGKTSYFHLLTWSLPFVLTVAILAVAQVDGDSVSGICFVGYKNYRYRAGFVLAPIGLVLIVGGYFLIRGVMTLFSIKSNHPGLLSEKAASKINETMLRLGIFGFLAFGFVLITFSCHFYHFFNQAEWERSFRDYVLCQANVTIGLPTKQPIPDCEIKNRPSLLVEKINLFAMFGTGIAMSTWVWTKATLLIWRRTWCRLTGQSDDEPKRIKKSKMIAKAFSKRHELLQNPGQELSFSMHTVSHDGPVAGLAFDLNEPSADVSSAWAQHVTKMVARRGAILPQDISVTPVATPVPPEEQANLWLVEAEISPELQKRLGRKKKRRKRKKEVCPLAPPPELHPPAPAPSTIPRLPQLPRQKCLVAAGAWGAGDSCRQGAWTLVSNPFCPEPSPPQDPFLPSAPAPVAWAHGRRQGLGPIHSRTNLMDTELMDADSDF

Smo-WT = Smo-WT (Homo sapiens, UniProt Q99835); experiment: Smo ciliary translocation assay, NIH3T3 cells expressing Smo-WT-EYFP; type: cell-based; conditions: Shh-N 20%, SAG 100 nmol/L
Sequence of Smo-WT (Q99835 28-787): as the sequence (Q99835 28-787 D473H) above, with H446D counted along it
Summary of the method: (§1)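 NIH3T3 cells were transfected with pEYFP-Smo (WT or M2), selected in 500 μg/mL G418, and monoclonal clones were picked. Clones were treated with 0.1% DMSO, 20% Shh-N conditioned medium and/or 100 nmol/L SAG, with or without test compound. Smo-EYFP was imaged directly, cilia by acetylated α-tubulin immunofluorescence, nuclei by DAPI. At least two clones were used.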

Smo-M2 = Smo-M2 (Homo sapiens, UniProt Q99835, W535L); experiment: Smo ciliary translocation assay, NIH3T3 cells expressing Smo-M2-EYFP; type: cell-based; conditions: Shh-N 20%, SAG 100 nmol/L
Sequence of Smo-M2 (Q99835 28-787 W535L): as the sequence (Q99835 28-787 D473H) above, with H446D, W508L counted along it
Summary of the method: as §1

Gli-1 = experiment: Quantitative real-time PCR, Gli-1 mRNA; type: cell-based, mouse; conditions: NIH3T3-12Gli cells, 24 h; for Gli-1 transcription induced by Shh-N: presence of Shh-N
Summary of the method: (§2)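 Total RNA is extracted with Trizol and quantified. cDNA is made with a PrimeScript reverse-transcription kit, then SYBR Green real-time PCR is run with mouse-specific primers and GAPDH as the reference gene. Relative expression is calculated by the 2(-ΔΔCt) method, with ΔCt = Ct of the target gene minus Ct of GAPDH.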

Ptch-1 = experiment: Quantitative real-time PCR, Ptch-1 mRNA; type: cell-based, mouse; conditions: NIH3T3-12Gli cell line, data not shown
Summary of the method: as §2

NIH3T3 cells = experiment: Immunoblotting of acetylated α-tubulin and total histones; type: cell-based; conditions: 6 h treatment
Gli-2 = experiment: Quantitative real-time PCR, Gli-2 mRNA; type: cell-based, mouse; conditions: NIH3T3-12Gli cells, presence or absence of Shh-N, 24 h
Summary of the method: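 NIH3T3-12Gli cells are kept in either HEK293 control medium or Shh-N conditioned medium and treated in triplicate with test compound or DMSO control. RNA is extracted with Trizol, cDNA is made with a PrimeScript kit, and SYBR Green qPCR is run with mouse Gli-2 primers. Values are normalised to GAPDH and relative expression is derived by the 2(-ΔΔCt) method.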

NIH3T3-12Gli cells = experiment: Immunofluorescence of acetylated and detyrosinated tubulin of primary cilia; type: cell-based; conditions: Fig. S1
Summary of the method: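 Reporter NIH3T3 clone (NIH3T3-12Gli, stably carrying a Gli-responsive luciferase reporter) was exposed to test compounds or conditions. Primary cilia were co-immunostained with anti-detyrosinated (glu) tubulin and anti-acetylated α-tubulin antibodies, and nuclei were stained with DAPI. Cilia were imaged by fluorescence microscopy.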

IC50 (Hh signaling)	Inhibition of association of BODIPY-cyclopamine with Smo-DH / binding to Smo-DH (Smo-DH)	Suppression of Smo localization to primary cilium induced by Shh-N and SAG (Smo-WT)	Effect on accumulation of Smo-M2 in cilia induced by Hh pathway stimulators (Smo-M2)	Compound	Concentration that almost maximally blocked reporter activity ([1]; NIH3T3-12Gli cells expressing Smo-WT)	Inhibition of reporter activity of cells expressing Smo-WT-EYFP ([1]; in the absence of Shh-N)	Inhibition of Hh signaling mediated by Smo-M2 ([2]; in the absence of Shh-N)	Concentration that fully blocked Hh pathway, Smo-M2 ([2]; in the presence of Shh-N)	Inhibition of reporter activity in Smo-DH-transfected cells [3]	Gli-1 transcription induced by Shh-N (Gli-1)	Expression of Ptch-1 induced by Shh-N (Ptch-1)	Block of reporter activity at 3 μmol/L (Hh signaling; 3 μmol/L)	Acetylation of total histones and α-tubulin (NIH3T3 cells)	Gli-1 transcription, Hh pathway in off-state (Gli-1; absence of Shh-N)	Gli-2 transcription (Gli-2)	Acetylation and detyrosination of primary cilia (NIH3T3-12Gli cells)
19.7 nM	inability to bind Smo-DH	effectively suppressed	did not inhibit	CS(=O)(=O)c1ccc(C(=O)Nc2ccc(Cl)c(-c3ccccn3)c2)c(Cl)c1 [vismodegib]	1 µmol/L	slightly but dose-dependently inhibited	significantly inhibited	> 10 µmol/L	no inhibition	potently inhibited	effectively suppressed					
670 nM		but not vorinostat		O=C(CCCCCCC(=O)Nc1ccccc1)NO [vorinostat]						potently inhibited	effectively suppressed	almost completely blocked	effectively and dose dependently increased	significantly increased	significantly and dose-dependently suppressed	downregulated the acetylation but not the detyrosination

— PMC4186412 (Pharmacology Research & Perspectives, 2014)
